From PubChem
Hits are enriched below; roughly 1.6% of the tested compounds scored in any of these assays.
PPC-1+TRAIL kill: kills PPC-1 cancer cells in the presence of TRAIL; PPC-1 cells + TRAIL, ATPLite viability luminescence; cell killing (% activity), % at 4 µM or 5 µM; actives 0.41% (n = 220,000); AID 1443;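 active = cell killing above 50% in the first pass at 4 µM, then a duplicate retest at 5 µM averaging 50% or more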;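 note: plate controls were cells with TRAIL plus DMSO for no effect and medium-only wells lacking cells for full effect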
Platelet DG rel: platelet dense granule release activity; actives 0.22% (n = 300,000); inhibition, %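 (compounds screened at 7.5 µM in platelet-rich plasma)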; human platelet-rich plasma, SFLLRN dense granule ATP release, luminescence;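 active = mean replicate score, as percent of positive control, at or above 50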
FLuc inh counter: inhibits firefly luciferase, flagging false hits in luciferase inhibition screens; inhibition, % at 10 µM; ATPLite firefly luciferase biochemical luminescence, 10 min; AID 1006; actives 1.5% (n = 200,000);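 active = inhibition above about 50% when tested at 10 µM, limit read from the data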
Target sequence (P08659 whole entry, looked up): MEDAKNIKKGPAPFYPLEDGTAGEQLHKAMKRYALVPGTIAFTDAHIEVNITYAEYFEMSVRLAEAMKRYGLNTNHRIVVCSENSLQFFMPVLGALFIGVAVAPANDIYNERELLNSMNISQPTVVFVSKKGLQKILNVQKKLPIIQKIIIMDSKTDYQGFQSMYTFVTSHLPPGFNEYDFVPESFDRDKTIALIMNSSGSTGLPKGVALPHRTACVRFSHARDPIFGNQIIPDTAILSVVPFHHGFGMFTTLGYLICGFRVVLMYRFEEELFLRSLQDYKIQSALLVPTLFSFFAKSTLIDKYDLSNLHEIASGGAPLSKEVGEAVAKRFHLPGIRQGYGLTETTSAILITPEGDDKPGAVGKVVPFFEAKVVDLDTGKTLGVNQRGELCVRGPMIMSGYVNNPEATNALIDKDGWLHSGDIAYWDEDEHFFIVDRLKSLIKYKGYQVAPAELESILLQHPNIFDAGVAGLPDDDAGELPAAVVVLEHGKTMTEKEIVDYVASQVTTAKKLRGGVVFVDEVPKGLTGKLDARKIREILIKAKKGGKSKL
C8 TRAIL sens: caspase-8 TRAIL sensitization; AID 624354; actives 1% (n = 360,000); NB7+C8 cells + TRAIL, ATPlite viability luminescence; inhibition (viability loss, TRAIL sensitization), % at 10 µM;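 active = compounds causing at least 50% loss of cell viability in the single-dose screen, relative to plate controls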
FLuc act counter: affects firefly luciferase, flagging false hits in luciferase stimulation screens; P08659; ATPlite luciferase biochemical, luminescence, 10 min; 0 = ATP-free wells, 1 = DMSO control; activation factor at 10 µM; 200,000 tested, under 10 active;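 active = luciferase activation factor, scaled between plate controls, of at least 2 with compound at 10 µM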
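test system = cell-free luciferase reagent | medium = PBS as buffer for the ATP substrate | dosing = test compounds dosed from 2 mM stocks in 100% DMSO | incubation = 10 min at ambient temperature | detection = luminescence measurement of luciferase light output | benchmarks = low control with PBS replacing ATP, high control enzyme plus ATP without compound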
The depositor's hits bear a star.

How did CC(=O)OC(C)(C)/C=C/C(=O)C(C)(O)C1C(O)CC2(C)C3CC=C4C(CC(O)C(=O)C4(C)C)C3(C)C(=O)CC12C (configuration not stated) do in these assays?
C8 TRAIL sens: 32.3

What do the screens show for `COc1ccc(CC2NCC(O)C2OC(C)=O)cc1` (configuration not stated)?
C8 TRAIL sens: 84.8*

How did COc1ccc(-n2nnnc2C(CCc2ccccc2)N2CCC(n3c(=O)[nH]c4ccccc43)CC2)cc1 (configuration not stated) do in these assays?
C8 TRAIL sens: 89.9*

Results for C=CC1CN2CCC1CC2[C@@H](OC(=O)c1ccc(OC)cc1)c1ccnc2ccccc12 (some centres not stated) ?
PPC-1+TRAIL kill: 53.5*; Platelet DG rel: -4.4; FLuc inh counter: -5.6; C8 TRAIL sens: -0.2; FLuc act counter: 1.1

How did Cc1ccccc1CN1Cc2cnnn2-c2ccccc2C1C#N (configuration not stated) do in these assays?
C8 TRAIL sens: 49.5*

What do the screens show for `CC(=O)OC1CC(OC2C(O)CC(OC3C(O)CC(OC4CCC5(C)C(CCC6C5CCC5(C)C(C7=CC(=O)OC7)CCC65O)C4)OC3C)OC2C)OC(C)C1OC1OC(CO)C(O)C(O)C1O` (configuration not stated)?
C8 TRAIL sens: 65.8*

How did CCOc1ccc(-c2cc(C(=O)N3CCC4(CC3)OCCO4)c3ccccc3n2)cc1 do in these assays?
C8 TRAIL sens: 70.6*

How did CC(=O)OC(C)(C)/C=C/C(=O)[C@](C)(O)[C@H]1[C@H](O)C[C@@]2(C)[C@@H]3CC=C4[C@H](C[C@H](O)C(=O)C4(C)C)[C@]3(C)C(=O)C[C@]12C do in these assays?
PPC-1+TRAIL kill: 50.1*; FLuc inh counter: -11.1; C8 TRAIL sens: 31.6; FLuc act counter: 1.1

Results for Nc1ncnc2c1ccn2[C@@H]1O[C@H](CO)[C@@H](O)[C@H]1O ?
Platelet DG rel: -4.2; C8 TRAIL sens: 88.0*

How did C[CH2][Hg][S]c1ccccc1C(=O)O do in these assays?
C8 TRAIL sens: 61.9*

How did C[C@H]1COc2cc(N3CCN(C)CC3)ccc2S(=O)(=O)N1 do in these assays?
C8 TRAIL sens: 4.8

What do the screens show for `COc1ccc(-c2nc3ccccc3c(=O)o2)cc1`?
PPC-1+TRAIL kill: 47.1; Platelet DG rel: 7.3; FLuc inh counter: 54.9*; C8 TRAIL sens: 55.4*; FLuc act counter: 0.5

What do the screens show for `CC1=CC2/C=C(\C)CCC(O)C(O)/C=C/C(=O)C23C(=O)NC(CC(C)C)C3C1C` (configuration not stated)?
PPC-1+TRAIL kill: 4.2; Platelet DG rel: 8.6; FLuc inh counter: -7.4; C8 TRAIL sens: 90.5*; FLuc act counter: 1.1

How did Cc1ccccc1C(=O)N1Cc2cnnn2-c2ccccc2C1C#N (configuration not stated) do in these assays?
C8 TRAIL sens: 8.4

Results for COc1ccc(-n2c(-c3ccc(C)cc3)nc3ccccc3c2=O)cc1 ?
PPC-1+TRAIL kill: 24.9; Platelet DG rel: 4.2; C8 TRAIL sens: 13.9

What do the screens show for `COc1ccc(C(=O)OCC2CN2c2cccc([N+](=O)[O-])c2)cc1` (configuration not stated)?
C8 TRAIL sens: -14.9

Results for C/C1=C\[C@@H](C)C/C=C/[C@H]2[C@@H]3O[C@]3(C)[C@@H](C)[C@H]3[C@H](Cc4c[nH]c5ccccc45)NC(=O)[C@]32C(=O)/C=C/C(=O)[C@@H]1O ?
PPC-1+TRAIL kill: 15.9; Platelet DG rel: -6.3; FLuc inh counter: -9.0; C8 TRAIL sens: 30.4; FLuc act counter: 1.1

Results for O=C1NCN(c2ccccc2)C12CCN(C(CCc1ccccc1)c1nnnn1C1CCCC1)CC2 (configuration not stated) ?
C8 TRAIL sens: -10.4

How did CCOC(=O)[C@]12Cc3cc(C)ccc3[C@H]1N(Cc1ccccc1)C(=O)c1ccccc12 do in these assays?
C8 TRAIL sens: 11.5

What do the screens show for `CCCCCN1C(=O)c2ccccc2[C@@]2(C(=O)OCC)Cc3cc(OC)ccc3[C@@H]12`?
C8 TRAIL sens: 58.9*

How did CC(=O)OC(C)(C)/C=C/C(=O)C(C)(O)C1[C@H](O)C[C@@]2(C)C3CC=C4C(CC[C@@H](O)C4(C)C)[C@]3(CO)C(=O)C[C@]12C (some centres not stated) do in these assays?
Platelet DG rel: -10.4; C8 TRAIL sens: 53.1*

What do the screens show for `C/C=C1\NC(=O)[C@H](C)NC(=O)[C@@H](NC(=O)[C@H](Cc2ccc(O)cc2)NC(=O)[C@@H](NC(=O)/C(C)=C/C)C(C)C)[C@@H](C)OC(=O)[C@H](CCCc2ccc(O)cc2)NC(=O)[C@@H](CCC(=O)O)NC1=O`?
C8 TRAIL sens: 3.0

What do the screens show for `COC(=O)C12OCC34C(CC5C(C)=C(O)C(=O)CC5(C)C3C(O)C1O)OC(=O)C(OC(=O)/C=C(\C)C(C)C)C24` (configuration not stated)?
C8 TRAIL sens: 57.7*

How did CC(=O)OC1C(O)C(C)OC(OC2C(OC(=O)C3CCC4C(C3)OC3(CC(OC(=O)/C=C/c5ccccc5)C(C)CO3)C43CO3)OC(C)C(O)C2OC(C)=O)C1O (configuration not stated) do in these assays?
C8 TRAIL sens: 63.7*

How did C[C@H]1CN([C@@H](C)CO)C(=O)CCCn2nncc2CO[C@@H]1CN(C)C(=O)Oc1ccccc1 do in these assays?
C8 TRAIL sens: -14.4

Results for CC(=O)OC1(C)CC(C)C(=O)C(C(O)CC2CC(=O)NC(=O)C2)C1 (configuration not stated) ?
C8 TRAIL sens: 73.7*

How did Cc1ccc2nc(-c3ccc(CN4CCC(n5c(=O)[nH]c6ccccc65)CC4)cc3)c(-c3ccccc3)nc2c1 do in these assays?
C8 TRAIL sens: 28.2

Results for CC(C)C[C@@H]1COc2cc(N3CCN(C)CC3)ccc2S(=O)(=O)N1 ?
C8 TRAIL sens: 18.3

Results for CCOC(=O)[C@]12Cc3cc(C)ccc3[C@H]1N(C(C)C)C(=O)c1ccccc12 ?
C8 TRAIL sens: 82.8*

What do the screens show for `CCOP(=O)(CCP(=O)(OCC)OCC)OCC.C[CH2][Sn]([Cl])([Cl])[CH2]C`?
C8 TRAIL sens: -16.6

What do the screens show for `ClCCN(CCCl)c1ccc(C=Cc2ccncn2)cc1`?
C8 TRAIL sens: 8.4

How did CC1OC(OC2CC(O)C3(CO)C4C(O)CC5(C)C(C6=CC(=O)OC6)CCC5(O)C4CCC3(O)C2)C(O)C(O)C1O (configuration not stated) do in these assays?
C8 TRAIL sens: 69.7*

How did Clc1ccc(C[n+]2c(-c3ccccc3)cc(-c3ccccc3)cc2-c2ccccc2)cc1 do in these assays?
Platelet DG rel: 4.0; C8 TRAIL sens: 68.9*

What do the screens show for `COc1ccc(-n2nnnc2C(CCSC)N2CCC(n3c(=O)[nH]c4ccccc43)CC2)cc1` (configuration not stated)?
C8 TRAIL sens: -2.6
